Calls of active or inactive are those of the source. No cut-off for these calls is given here.
Columns and labels:
[1] = tested on: Hepatitis B virus; assay: Antiviral activity against HBV infected in human HepG2.2.15 cells assessed as […] at 100 uM incubated for 4 days prior to compound washout followed by compound addition and measured after 4 days by fluorogenic probe based RT-qPCR analysis relative to control; type: functional; conditions: for inhibition at 100 µM: HepG2.2.15, 192 h, time 8 day
[2] = tested on: HepG2 2.2.15; assay: Cytotoxicity against human HepG2.2.15 cells assessed as reduction in cell viability at 100 uM incubated for 4 days prior to compound washout followed by compound addition and measured after 4 days by CCK8 assay relative to control; type: cell-based; conditions: hepg2 2.2.15, 192 h, time 8 day
How it was run: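 Three wells of 4000 HepG2.2.15 cells per well received a single 100 µM concentration for 8 days, with medium replaced on day 4. CCK-8 (10%) was added 0.5 h before the end, and OD was read at 450 and 630 nm. Percent cell death was calculated against untreated cells.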

[3] = tested on: Hepatitis B virus; assay: Antiviral activity against HBV infected in human HepG2.2.15 cells assessed as reduction in intracellular viral DNA level at 50 uM incubated for 4 days prior to compound washout followed by compound addition and measured after 4 days by fluorogenic probe based RT-qPCR analysis relative to control; type: functional; conditions: for inhibition at 50 µM: HepG2.2.15, 192 h, time 8 day
[4] = tested on: HepG2 2.2.15; assay: Cytotoxicity against human HepG2.2.15 cells assessed as reduction in cell viability at 50 uM incubated for 4 days prior to compound washout followed by compound addition and measured after 4 days by CCK8 assay relative to control; type: cell-based; conditions: hepg2 2.2.15, 192 h, time 8 day
[5] = tested on: Hepatitis B virus; assay: Antiviral activity against HBV infected in human HepG2.2.15 cells assessed as reduction in intracellular viral DNA level at 20 uM incubated for 4 days prior to compound washout followed by compound addition and measured after 4 days by fluorogenic probe based RT-qPCR analysis relative to control; type: functional; conditions: for inhibition at 20 µM: HepG2.2.15, 192 h, time 8 day; for inhibition: time 8.0 day
[6] = tested on: HepG2 2.2.15; assay: Cytotoxicity against human HepG2.2.15 cells assessed as reduction in cell viability at 20 uM incubated for 4 days prior to compound washout followed by compound addition and measured after 4 days by CCK8 assay relative to control; type: cell-based; conditions: hepg2 2.2.15, 192 h, time 8 day
[7] = Cytotoxicity against human HepG2.2.15 cells assessed as reduction in cell viability incubated for 4 days prior to compound washout followed by compound addition and measured after 4 days by […]; type: cell-based, HepG2 2.2.15; conditions: time 8 day
[8] = Cytotoxicity against human HepG2.2.15 cells assessed as reduction in cell viability incubated for 4 days prior to compound washout followed by compound addition and measured after 4 days by CCK8 assay; type: cell-based, HepG2 2.2.15; conditions: time 8 day
How it was run: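 Cytotoxicity in HepG2.2.15 cells was measured with five doses (100, 20, 4, 0.8, 0.16 µM) over 8 days, with medium changed on day 4. CCK-8 (10%) was added 0.5 h before the end, OD was read at 450/630 nm, and CC50 is the concentration killing 50% of cells against untreated controls.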

[9] = tested on: Hepatitis B virus; assay: Antiviral activity against HBV infected in human HepG2.2.15 cells assessed as […] incubated for 4 days prior to compound washout followed by compound addition and measured after 4 days by fluorogenic probe based RT-qPCR analysis; type: functional, organism-based
[10] = Selectivity index, ratio of CC50 for human HepG2.2.15 cells to IC50 for antiviral activity against HBV infected in human HepG2.2.15 cells assessed as reduction in intracellular viral DNA level; type: toxicity, cell-based; conditions: read-out: Ratio CC50/IC50
[11] = tested on: Hepatitis B virus; assay: Antiviral activity against HBV infected in human HepG2.2.15 cells assessed as reduction in HBsAg secretion incubated for 4 days prior to compound washout followed by compound addition and measured after 4 days by ELISA; type: functional, organism-based
How it was run: (§1)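 Five doses (100, 20, 4, 0.8, 0.16 µM) were added in triplicate to HepG2.2.15 cultures for 8 days, with fresh medium on day 4 and untreated controls. Day-8 supernatants were assayed for HBsAg and HBeAg by ELISA kit with absorbance read-out. IC50 is the concentration giving 50% inhibition of antigen secretion.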

[12] = Selectivity index, ratio of CC50 for human HepG2.2.15 cells to IC50 for antiviral activity against HBV infected in human HepG2.2.15 cells assessed as reduction in HBsAg secretion; type: toxicity, cell-based; conditions: read-out: Ratio CC50/IC50
[13] = tested on: Hepatitis B virus; assay: Antiviral activity against HBV infected in human HepG2.2.15 cells assessed as reduction in HBeAg secretion incubated for 4 days prior to compound washout followed by compound addition and measured after 4 days by ELISA; type: functional, organism-based; how it was run: as §1
[14] = Selectivity index, ratio of CC50 for human HepG2.2.15 cells to IC50 for antiviral activity against HBV infected in human HepG2.2.15 cells assessed as reduction in HBeAg secretion; type: toxicity, cell-based; conditions: read-out: Ratio CC50/IC50
[15] = tested on: Hepatitis B virus; assay: Binding affinity to recombinant HBV capsid protein assessed as response value at 100 uM by surface plasmon resonance analysis (reference value: 14.56)
How it was run: (§2)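 Recombinant HBV capsid protein purified and amine-coupled to a CM5 sensor chip. Six doses of test compound run with running buffer containing 5% DMSO, plus eight solvent-calibration solutions and 50% DMSO solution. Samples centrifuged 15 min before loading. PBS and NaAc-HAc buffers used. Binding read as SPR response.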

[16] = tested on: Hepatitis B virus; assay: Binding affinity to recombinant HBV capsid protein assessed as response value at 50 uM by surface plasmon resonance analysis (reference value: 14.56); how it was run: as §2
[17] = tested on: Hepatitis B virus; assay: Binding affinity to recombinant HBV capsid protein assessed as response value at 25 uM by surface plasmon resonance analysis (reference value: 14.56); how it was run: as §2
[18] = tested on: Hepatitis B virus; assay: Binding affinity to recombinant HBV capsid protein assessed as response value at 12.5 uM by surface plasmon resonance analysis (reference value: 14.56); how it was run: as §2
[19] = tested on: Hepatitis B virus; assay: Binding affinity to recombinant HBV capsid protein assessed as response value at 6.25 uM by surface plasmon resonance analysis (reference value: 14.56); how it was run: as §2
[20] = (§3) Binding affinity to recombinant HBV capsid protein by surface plasmon resonance analysis; set-up: species or system Hepatitis B virus; how it was run: as §2
[21] = tested on: Hepatitis B virus; assay: as §3; how it was run: as §2
[22] = tested on: Hepatitis B virus; assay: Antiviral activity against HBV infected in human HepG2.2.15 cells assessed as reduction in intracellular viral DNA level incubated for 8 days by fluorogenic probe based RT-qPCR analysis; conditions: HepG2.2.15, 192 h

| IC50 [9] [µM] | IC50 [11] [µM] | IC50 [13] [µM] | Compound | inhibition at 100 µM [1] [%] | Activity [2] [%] | Activity [4] | Activity [6] | CC50 at 192 h [8] [µM] | selectivity ratio [10] | selectivity ratio [14] | also measured |
| --- | --- | --- | --- | --- | --- | --- | --- | --- | --- | --- | --- |
|  |  |  | O=C(NCc1ccc(F)cc1F)c1cn(-c2nccs2)nc1NCc1ccccc1 | 32.9 | 16.9 |  |  |  |  |  |  |
|  |  |  | CC(C)Cc1nc(-c2cccc(F)c2)ncc1C(=O)NCc1ccc(F)cc1 |  |  | Non-Toxic |  |  |  |  | inhibition at 50 µM [3]: 35.6% |
|  |  |  | CCOC(=O)c1cnc(-c2cccc(F)c2)nc1CC(C)C |  |  | Non-Toxic |  |  |  |  | inhibition at 50 µM [3]: 46.3% |
|  |  |  | O=C(NC1CC1)c1cn(-c2cccc(F)c2)nc1NCc1ccccc1 | 38.8 | 40.8 |  |  |  |  |  |  |
|  |  |  | CC(C)Cc1nc(-c2cc3ccccc3s2)sc1C(=O)NCc1ccc(F)cc1 |  |  |  | Non-Toxic |  |  |  | inhibition at 20 µM [5]: 21.1% |
| 40.5 | 3.8 | 62.3 | CC(C)Cc1nc(-c2ccncc2)sc1C(=O)NCc1ccc(F)cc1 |  |  |  | 35.8% | > 100 | > 2.5 | > 1.6 | inhibition at 20 µM [5]: 57.8%; selectivity ratio [12]: > 26.3 |
|  |  |  | O=C(NCc1ccc(F)cc1)c1ccc(-c2ccccc2)nc1-c1ccccc1 |  |  | 4.4% |  |  |  |  | inhibition ([3]; time 8.0 day): inactive |
|  |  |  | CCOC(=O)c1cn(-c2cccc(F)c2)nc1SC1CCCCC1 |  | 18.1 |  |  |  |  |  | inhibition ([1]; time 8.0 day): inactive |
| 9.9 | > 100 | 9.7 | CC(C)Cc1nc(-c2cccc(F)c2)ncc1C(=O)O |  |  | Non-Toxic |  | > 100 | > 10.1 | > 10.3 | inhibition at 50 µM [3]: 54.2% |
| 2.7 | 21 | 30.1 | CC(C)Cc1sc(-c2nccs2)nc1C(=O)NCc1ccc(F)cc1F | 83.8 | 24.9 |  |  | 45.4 | 16.8 | 1.5 | selectivity ratio [12]: 2.2 |
|  |  |  | CC(C)Cc1nc(NS(=O)(=O)c2ccc(F)cc2)sc1C(=O)NCc1ccc(F)cc1 |  |  |  | 17.5% |  |  |  | inhibition [5]: inactive |
|  |  |  | CC(C)Cc1nc(-c2cccs2)sc1C(=O)NCc1ccc(F)cc1 |  |  |  | 17.8% |  |  |  | inhibition [5]: inactive |

| Compound | IC50 [9] [µM] | IC50 [11] [µM] | IC50 [13] [µM] | inhibition at 100 µM [1] [%] | Activity [2] [%] | Activity [4] | Activity [6] | CC50 at 192 h [8] [µM] | selectivity ratio [10] | selectivity ratio [14] | also measured |
| --- | --- | --- | --- | --- | --- | --- | --- | --- | --- | --- | --- |
| CC(C)Cc1sc(-c2nccs2)nc1C(=O)NCc1ccc(F)cc1 | 2.3 | 31.7 | 31.7 | 97.3 | 98.8 |  |  | 59.2 | 25.7 | 1.9 | CC50 at 192 h [7]: 50.4 µM; selectivity ratio [12]: 1.9; Activity [15]: 63.5 RU; Activity [16]: 41.4 RU; Activity [17]: 38.4 RU; Activity [18]: 23.9 RU; Activity [19]: 17.7 RU; Kd [20]: 50.6 µM; Activity [21]: Dose-dependent effect; IC50 [22]: 1.33 µM |
